A short description of assay [1]: (§1) Ability for reversible inhibition of Walker 256 5-Fluoro-2'-deoxyuridine Phosphorylase. Also noted: species or system Rattus norvegicus. The following applies: read-out: I 50. A digest of the protocol: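 Enzyme from Walker 256 rat tumor, assayed with 400 μM FUDR as substrate in pH 5.9 arsenate-succinate buffer with 10% Me2SO. Value reported as concentration giving 50% inhibition.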

A further assay is filed under the species Rattus norvegicus. The assay can be described thus: Irreversible inhibition of Walker 256 FUDR phosphorylase; expressed as Vo/Vi, velocity without inhibitor to that of velocity with inhibitor. A digest of the protocol:
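Walker 256 FUDR phosphorylase preincubated 20 min at ambient temperature with 20 μM (final) inhibitor in pH 5.9 arsenate-succinate buffer, 10% Me2SO, alongside zero-time tubes. Unbound inhibitor then removed by two 1-octanol extractions. Remaining activity assayed after adding 4 mM FUDR stock, stopped with 5% trichloroacetic acid, read as for reversible assay. V0/Vi of 2 corresponds to 50% inhibition.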

Assay [2] in a line: as §1. On the set-up: species or system Rattus norvegicus. The following applies: read-out: I50. A digest of the protocol:
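Walker 256 rat tumor FUDR phosphorylase (uridine-deoxyuridine phosphorylase) was assayed with 400 μM FUDR substrate in pH 5.9 arsenate-succinate buffer containing 10% Me2SO. The value is the inhibitor concentration giving 50% inhibition (I50).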

As to `CCOc1cccc(Cc2cn(Cc3cccc(NC(=O)Nc4ccc(S(=O)(=O)F)cc4)c3)c(=O)[nH]c2=O)c1`, the IC50 in assay [1] was 1.9 µM. Besides, in the assay listed under Rattus norvegicus, the Ratio came out at 1.1. With `CCOc1cccc(Cc2cn(Cc3ccc(NC(=O)c4cccc(S(=O)(=O)F)c4)cc3)c(=O)[nH]c2=O)c1`, the IC50 in assay [1] was determined as 33 µM. Besides, in the assay listed under Rattus norvegicus, the Ratio amounted to 1. Regarding `CCOc1cccc(Cc2cn(Cc3cccc(NC(=O)c4ccccc4)c3)c(=O)[nH]c2=O)c1`, in assay [2], the IC50 was determined as 1.2 µM. In the assay listed under Rattus norvegicus, the Ratio amounted to 1.2. Regarding `CCOc1cccc(Cc2cn(Cc3ccc(NC(=O)c4ccccc4)cc3)c(=O)[nH]c2=O)c1`, the IC50 in assay [2] amounted to 3.8 µM.

For `CCOc1cccc(Cc2cn(Cc3cccc(NC(=O)Nc4cccc(S(=O)(=O)F)c4)c3)c(=O)[nH]c2=O)c1`, the IC50 in assay [1] turned out to be 1.1 µM. Moreover, in the assay filed under Rattus norvegicus, the Ratio stood at 1.2. Turning to `O=c1[nH]c(=O)n(Cc2ccccc2)cc1Cc1cccc(OCc2ccccc2)c1`, the IC50 in assay [2] is 2.5 µM. With `O=c1[nH]c(=O)n(CCCOc2ccccc2)cc1Cc1ccccc1`, the IC50 in assay [2] came to 5.7 µM. Take `O=c1[nH]c(=O)n(Cc2ccccc2)cc1Cc1ccccc1`: the IC50 in assay [2] was 2.6 µM. Take `CCOc1cccc(Cc2cn(Cc3cccc(NC(=O)c4ccc(S(=O)(=O)F)cc4)c3)c(=O)[nH]c2=O)c1`: the IC50 in assay [1] worked out at 2.5 µM. In addition, in the assay listed under Rattus norvegicus, the Ratio is 1. Take `Oc1ncc(Cc2cccc(OCc3ccccc3)c2)c(O)n1`: in assay [2], the IC50 came out at 0.5 µM. Consider `COc1cccc(Cc2cnc(O)nc2O)c1`, for which, in assay [2], the IC50 amounted to 1.9 µM.

On to `CCOc1cccc(Cc2cn(Cc3cccc(NC(=O)c4cccc(S(=O)(=O)F)c4)c3)c(=O)[nH]c2=O)c1`, for which the IC50 in assay [1] is 3.2 µM. Also, in the assay filed under Rattus norvegicus, the Ratio worked out at 1.1. With `CCOc1cccc(Cc2cn(Cc3ccccc3)c(=O)[nH]c2=O)c1`, in assay [1], the IC50 amounted to 1.2 µM.

On to `CCOc1cccc(Cc2cn(Cc3ccc(NC(=O)c4ccc(S(=O)(=O)F)cc4)cc3)c(=O)[nH]c2=O)c1`, for which the IC50 in assay [1] was found to be 15 µM. Moreover, the Ratio in the assay listed under Rattus norvegicus is 1. On to `Oc1ncc(Cc2ccccc2)c(O)n1`, for which, in assay [2], the IC50 amounted to 5.3 µM.

Take `CCOc1cccc(Cc2cnc(O)nc2O)c1`: in assay [1], the IC50 stood at 1.4 µM. In the case of `Cn1cc(Cc2ccccc2)c(=O)[nH]c1=O`, the IC50 in assay [2] is 6.2 µM.

(Values after ChEMBL document CHEMBL1122161, “Irreversible enzyme inhibitors. 202. Candidate active-site-directed irreversible inhibitors of 5-fluoro-2'-deoxyuridine phosphorylase from Walker 256 rat tumor derived from 1-benzyl-5-(3-ethoxybenzyl)uracil” (J Med Chem, 1982).)
